# In the library only some 2.9% were active in any assay of this set; here they are far more common.
# M1 ag parental – M1 agonist counterscreen hit in parental CHO-K1 cells; AID 602248; Fluo-8 calcium fluorescence; scaled to maximal ATP response, vehicle zero; activation, % at 3 µM; actives 0.48% (n = 360,000); in the data active means activation above about 15%;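 further: untransfected CHO-K1 host cells lacking M1 receptor as counterscreen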
# CHO parental Ca – signal in parental CHO cells, OX1R antagonist counter-screen; actives 0.63% (n = 330,000); inhibition, % at 5.6 µM; parental CHO-K1, ATP-induced calcium, Fluo-8 fluorescence;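 active means inhibition above that plate's mean sample inhibition plus 3 SD, cut at about 26% in these data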;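 further: 0% = ATP-challenged DMSO wells and 100% = DMSO wells without ATP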
#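 Material: parental CHO cells / Compound: single nominal dose of 5.6 µM per compound / Signal: Fluo-8 fluorescence / Replicates: singlicate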
# CHO-K1 Ca antag – nonselective inhibitor or artifact in parental CHO-K1 cells; inhibition, % at 3 µM; actives 0.6% (n = 360,000); ATP-induced calcium, Fluo-8 fluorescence;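 active means inhibition above a per-plate cutoff, the plate's mean sample inhibition plus 3 SD, cut at about 24% in these data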;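 further: 0% = DMSO plus EC80 ATP and 100% = DMSO alone without ATP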
# OX1R antag-1 – antagonists of human orexin 1 receptor (OX1R). O43613. OX1R-expressing cells, FRET antagonist read-out. inhibition, % at 6.6 µM. actives 1.8% (n = 330,000); in the data active means inhibition mostly above about 38%, no sharp cut-off; inactive means mostly below about 40%;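 further: 0% = agonist challenge alone and 100% = reference antagonist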
# Target sequence (O43613 whole entry, looked up): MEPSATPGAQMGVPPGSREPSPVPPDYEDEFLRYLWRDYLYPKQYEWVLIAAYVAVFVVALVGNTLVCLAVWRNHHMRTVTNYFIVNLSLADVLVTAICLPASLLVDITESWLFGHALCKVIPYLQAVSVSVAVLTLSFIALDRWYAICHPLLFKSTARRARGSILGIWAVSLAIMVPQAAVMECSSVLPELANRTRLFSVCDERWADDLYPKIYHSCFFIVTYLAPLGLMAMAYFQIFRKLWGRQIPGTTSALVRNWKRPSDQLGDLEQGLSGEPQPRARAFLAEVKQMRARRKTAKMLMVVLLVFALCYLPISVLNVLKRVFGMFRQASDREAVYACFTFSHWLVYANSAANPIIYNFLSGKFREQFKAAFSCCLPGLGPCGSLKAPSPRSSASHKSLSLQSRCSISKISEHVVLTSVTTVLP
# M1 PAM parental – nonselective activator or artifact in parental CHO-K1 calcium assay | actives 0.02% (n = 360,000) | ATP EC20, Fluo-8 calcium fluorescence; 0% at ATP EC20, 100% at ATP max | activation, % at 3 µM;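 active means activation above the run cutoff, the mean activation of all test compounds plus 3 SD, cut at about 40% in these data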;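 further: peak over basal fluorescence ratio in a 140 s read after ATP addition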
# OX1R antag-2 – human HCRTR1 antagonism; AID 434989; CHO/OX1R cells, Fluo-8 calcium fluorescence, orexin A; inhibition, % at 5 µM; actives 0.43% (n = 330,000);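 active means inhibition above its plate's threshold, mean inhibition of all tested compounds on the plate plus 3 SD, cut at about 37% in these data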;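 further: 0% = orexin A challenge wells and 100% = SB-334867-A antagonist wells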
# The depositor's hits bear a star; / = no result shown.
SMILES,M1 ag parental,CHO parental Ca,CHO-K1 Ca antag,OX1R antag-1,M1 PAM parental,OX1R antag-2
CN(CC(=O)Nc1ccc(F)c(F)c1F)C(=O)C1(c2ccccc2)CC1,2,/,24*,/,7,/
CC1=NN(C(N)=S)C(=O)C1N=Nc1ccccc1O (stereo not drawn),1,3,0,-5,-6,-2
CCN(CC)CCCC(C)n1c(C)cc(C(=O)NS(=O)(=O)c2ccc(C)cc2)c1C (stereo not drawn),1,/,-14,/,25,/
CC(=O)Nc1ccc(NC(=O)C(C)OC(=O)CSc2ccc(Br)cc2C)cc1 (stereo not drawn),1,-30,6,12,5,-24
Cc1cc(O)c(C=Nc2ccc(N3CCOCC3)cc2)c(C)c1Cl,0,-6,-11,17,10,-12
NS(=O)(=O)c1ccc(NC(=S)NCCc2ccccc2)cc1,0,5,-4,-12,10,14
CC1CCCN(S(=O)(=O)c2ccc(C(=O)Nc3nnc(C4CC4)o3)cc2)C1 (stereo not drawn),5,-19,25*,22,-12,-12
Cc1c(C(=O)Nc2nonc2-c2ccc(F)cc2)oc2ccc(F)cc12,1,2,2,49*,-11,0
CN(C(=O)C1CCC(=O)N(C2CC2)C1)C1CCCCC1 (stereo not drawn),1,-12,-7,7,20,12
CCCN=C1CC(C)(C)CC(=O)/C1=C(/O)CCC,18*,-16,4,10,16,-17
CCCCC(=O)Nc1ccc(C(=O)Nc2nc(CC(=O)OCC)cs2)cc1,21*,-8,2,7,17,16
O=c1[nH]c2ccccc2nc1/C=C(\O)c1cccs1,15*,6,12,46,2,3
Cc1nc2ccc(S(=O)(=O)Nc3cccc(-c4nc5cccnc5s4)c3C)cc2s1,10,32*,3,25,0,-10
NC(=S)N=Nc1c(O)n(Cc2ccccc2)c2ccccc12,2,-6,-1,29,25,-6
CC(OC(=O)c1cccc(S(=O)(=O)N(C)C)c1)C(=O)NCc1ccc2c(c1)OCO2 (stereo not drawn),7,1,9,3,-6,-24
O=C(CN1C(=O)c2ccc([N+](=O)[O-])cc2C1=O)NCC1CCCO1 (stereo not drawn),0,3,5,68*,10,-7
CC(C)(C)C(=O)COC(=O)c1cc(-c2ccncc2)nc2ccccc12,2,-32,6,16,-5,-34
O=C(Nc1ccc(Br)c(C(F)(F)F)c1)c1ccc(C(F)(F)F)cc1,12,40*,16,62*,-5,60*
CCOc1ccc(N2CC(NC(=O)c3cccc4ccccc34)CC2=O)cc1 (stereo not drawn),8,7,4,6,-6,-20
O=C(N/N=C/c1ccc([N+](=O)[O-])s1)c1cccc(Br)c1,0,3,-3,12,-5,-10
O=C(Nc1ccccc1N1CCN(C(=O)c2ccccc2)CC1)c1ccc(Cl)cc1,5,-29,3,12,3,-34
COc1ccc(-c2cc(N)n(CCC#N)n2)c(OC)c1,0,-8,-4,2,13,-10
CCNC(=O)NC(=O)c1csc([N+](=O)[O-])c1,3,-14,-7,40*,13,-11
Cc1ccc(C(C(=O)NCc2ccccc2)N(Cc2cccs2)C(=O)c2ccc3c(c2)OCCO3)cc1 (stereo not drawn),10,6,13,58*,13,13
Cc1ncsc1CCOC(=O)c1cccnc1,1,0,-13,9,5,-2
SMILES,M1 ag parental,CHO parental Ca,CHO-K1 Ca antag,OX1R antag-1,M1 PAM parental,OX1R antag-2
Cc1ccc(NC(=O)CN(C)C(=O)c2ccccc2Sc2ccccc2C#N)cc1,3,-25,-5,55*,-2,-19
O=C(Nc1nc2ccsc2c(=O)s1)c1ccco1,1,1,-3,18,8,-1
Cc1ccccc1CN1CCN(CC(=O)NCCCN2CCN(c3ccc(F)cc3)CC2)C1=O,1,-12,29*,7,-6,-19
COc1ccc(OC(C)C(=O)N2CCc3ccccc3C2)cc1 (stereo not drawn),0,-27,25*,41,-7,-37
CCCCSc1nc(C)cc(SCC(=O)N/N=C/c2cccc(OC)c2O)n1,6,34*,2,70,12,57*
COc1ccc(CNCCC(c2ccc(OC)cc2)c2ccccc2OC)cc1 (stereo not drawn),1,-15,4,8,-1,-23
CC(C)(C)C(=O)N1CCN(c2ccnc3cc(Cl)ccc23)CC1,1,-5,6,7,-24,-21
O=C(NC(=S)NNC(=O)c1cccs1)c1ccccc1,0,3,1,4,-13,-3
COc1ccc2c(c1)NC(c1ccc(N(C)C)cc1)c1cccn1-2 (stereo not drawn),1,-10,3,67*,1,6
COC(=O)c1ccc(COC(=O)c2[nH]c(C)c(C(C)=O)c2C)o1,10,38*,15,45,2,11
O=S(=O)(O)c1cccc2c(N=Nc3ccc(O)c4ncccc34)cccc12,13,4,-2,-6,-2,-1
Cc1ccc(-n2c(C)nn(Cc3ccc([N+](=O)[O-])cc3)c2=O)cc1,5,-8,-9,29,8,-21
CCC(=O)c1ccc(OCC(O)CNCc2ccc(F)cc2)cc1 (stereo not drawn),5,-6,-4,3,21,-24
CCCn1c(SCC(=O)N(CC)CC)nnc1-c1ccncc1,11,-9,-3,15,-3,-15
COc1cccc2c(=O)c3ccccc3oc12,1,-7,-17,62*,26,-9
O=c1c2cc([N+](=O)[O-])ccc2sn1-c1ccccc1,0,/,-4,/,4,/
CC(CNCc1ccc2c(c1)OCO2)NCc1ccc2c(c1)OCO2 (stereo not drawn),2,-13,-24,6,43*,-25
O=Nc1c(O)n(Cc2cccc(Cl)c2)c2ccccc12,0,61*,5,19,-8,6
COCCN1C(=O)c2ccc(C(=O)Nc3nccs3)cc2C1=O,1,5,-6,46*,16,-5
COc1ccc(CNCc2ccc([N+](=O)[O-])cc2)cc1OC,0,-17,-8,19,1,-37
CC1(C)CSC(=NCCc2ccccc2)N1,0,0,-5,23,5,-8
Cn1nc(-c2ccc(Cl)cc2)nc2c(=O)n(C)c(=O)nc1-2,/,-24,/,91*,/,-16
Cc1cccn2c(=O)c3cc(C(=O)NCc4cccnc4)c(=N)n(C(C)C)c3nc12,-1,14,11,41*,6,-16

# Source: PubChem
